# Source: the RNAGym collection of RNA variant scans (doi:10.1002/anie.201605470)
# B1: Osa-1-4 twister ribozyme (parent)
# chain: CCGCCUAACACUGCCAAUGCCGGUCCCAAGCCCGGAUAAAAGUGGAGGGGGCGG
# Variants of: B1
# Experiment: self-cleavage, relative activity (ratio to wild type); higher = more cleavage; co-transcriptional
# How it was run: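 The 48 positions downstream of the cleavage site in a DNA template for a 54-nucleotide Oryza sativa twister ribozyme carried 97 % wild-type base and 1 % of each other base. After in vitro transcription (2 h, 37 °C) with co-transcriptional self-cleavage, the RNA was reverse-transcribed with a template-switching oligonucleotide, PCR-amplified and deep-sequenced. Relative activity is the fraction cleaved, judged by reads with or without upstream sequence and normalised to wild type.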
row,Variant,self-cleavage
1,CCGCCUAACACUUCCAAUGCCGGGCCCAAGCCCGGAUAAAAGUGGAGGGGGCGG [G13U U24G],0.02
2,CCGCCUAACACUUCCAAUGCCGGCCCCAAGCCCGGAUAAAAGUGGAGGGGGCGG [G13U U24C],0.03
3,CCGCCUAACACUUCCAAUGCCGGACCCAAGCCCGGAUAAAAGUGGAGGGGGCGG [G13U U24A],0.01
4,CCGCCUAACACUUCCAACGCCGGUCCCAAGCCCGGAUAAAAGUGGAGGGGGCGG [G13U U18C],0.03
5,CCGCCUAACACUUCCAAGGCCGGUCCCAAGCCCGGAUAAAAGUGGAGGGGGCGG [G13U U18G],0.05
6,CCGCCUAACACUGACAAUGCCGGUCCCAAGCUCGGAUAAAAGUGGAGGGGGCGG [C14A C32U],0.03
7,CCGCCUAACACUGACAAUGCCGGUCCCAAGCGCGGAUAAAAGUGGAGGGGGCGG [C14A C32G],0.03
8,CCGCCUAACACUGACAAUGCCGGUCCCAAGCACGGAUAAAAGUGGAGGGGGCGG [C14A C32A],0.05
9,CCGCCUAACACUGACAAUGCCGGUCCCAAGCCUGGAUAAAAGUGGAGGGGGCGG [C14A C33U],0.06
10,CCGCCUAACACUGACAAUGCCGGUCCCAAGCCAGGAUAAAAGUGGAGGGGGCGG [C14A C33A],0.03
11,CCGCCUAACACUGACAAUGCCGGUCCCAAGCCGGGAUAAAAGUGGAGGGGGCGG [C14A C33G],0.01
12,CCGCCUAACACUGACAAUGCCGGUCGCAAGCCCGGAUAAAAGUGGAGGGGGCGG [C14A C26G],0.02
13,CCGCCUAACACUGACAAUGCCGGUCACAAGCCCGGAUAAAAGUGGAGGGGGCGG [C14A C26A],0.05
14,CCGCCUAACACUGACAAUGCCGGUCUCAAGCCCGGAUAAAAGUGGAGGGGGCGG [C14A C26U],0.05
15,CCGCCUAAGACUGACAAUGCCGGUCCCAAGCCCGGAUAAAAGUGGAGGGGGCGG [C14A C9G],0.06
16,CCGCCUAAUACUGACAAUGCCGGUCCCAAGCCCGGAUAAAAGUGGAGGGGGCGG [C14A C9U],0.06
17,CCGCCUAAAACUGACAAUGCCGGUCCCAAGCCCGGAUAAAAGUGGAGGGGGCGG [C14A C9A],0.03
18,CCGCCUAACACUUCCAAUGCCGGUCCCAAGCCCGGAUAAAAGCGGAGGGGGCGG [G13U U43C],0.03
19,CCGCCUAACACUUCCAAUGCCGGUCCCAAGCCCGGAUAAAAGAGGAGGGGGCGG [G13U U43A],0.02
20,CCGCCUAACACUUCCAAUGCCGGUCCCAAGCCCGGAUAAAAGGGGAGGGGGCGG [G13U U43G],0.04
21,CCGCCUAACACUGACAAUGUCGGUCCCAAGCCCGGAUAAAAGUGGAGGGGGCGG [C14A C20U],0.16
22,CCGCCUAACACUGACAAUGACGGUCCCAAGCCCGGAUAAAAGUGGAGGGGGCGG [C14A C20A],0.12
23,CCGCCUAACACUGACAAUGGCGGUCCCAAGCCCGGAUAAAAGUGGAGGGGGCGG [C14A C20G],0.03
24,CCGCCUAACACUGACAAUACCGGUCCCAAGCCCGGAUAAAAGUGGAGGGGGCGG [C14A G19A],0.1
25,CCGCCUAACACUGAUAAUGCCGGUCCCAAGCCCGGAUAAAAGUGGAGGGGGCGG [C14A C15U],0.05

row,Variant,self-cleavage
1,CCGCCUAACACUGAGAAUGCCGGUCCCAAGCCCGGAUAAAAGUGGAGGGGGCGG [C14A C15G],0.05
2,CCGCCUAACACUGAAAAUGCCGGUCCCAAGCCCGGAUAAAAGUGGAGGGGGCGG [C14A C15A],0.07
3,CCGCCUAACACUGACAAUGCCGGUCCCAAGUCCGGAUAAAAGUGGAGGGGGCGG [C14A C31U],0.04
4,CCGCCUAACACUGACAAUGCCGGUCCCAAGGCCGGAUAAAAGUGGAGGGGGCGG [C14A C31G],0.02
5,CCGCCUAACACUGACAAUGCCGGUCCCAAGACCGGAUAAAAGUGGAGGGGGCGG [C14A C31A],0.03
6,CCGCCUAACACUGACAAUGCUGGUCCCAAGCCCGGAUAAAAGUGGAGGGGGCGG [C14A C21U],0.09
7,CCGCCUAACACUGACAAUGCGGGUCCCAAGCCCGGAUAAAAGUGGAGGGGGCGG [C14A C21G],0.03
8,CCGCCUAACACUGACAAUGCAGGUCCCAAGCCCGGAUAAAAGUGGAGGGGGCGG [C14A C21A],0.08
9,CCGCCUAACACUGACAAUGCCGGUGCCAAGCCCGGAUAAAAGUGGAGGGGGCGG [C14A C25G],0.02
10,CCGCCUAACACUGACAAUGCCGGUUCCAAGCCCGGAUAAAAGUGGAGGGGGCGG [C14A C25U],0.07
11,CCGCCUAACACUGACAAUGCCGGUACCAAGCCCGGAUAAAAGUGGAGGGGGCGG [C14A C25A],0.05
12,CCGCCUAACACUGACAAUGCCGGUCCCAAGCCCGGAUAAAAGUGGAGGGGGGGG [C14A C52G],0.13
13,CCGCCUAACACUGACAAUGCCGGUCCCAAGCCCGGAUAAAAGUGGAGGGGGAGG [C14A C52A],0.1
14,CCGCCUAACACUGACAAUGCCGGUCCCAAGCCCGGAUAAAAGUGGAGGGGGUGG [C14A C52U],0.13
15,CCGCCUAACACUGACAAUGCCGGUCCAAAGCCCGGAUAAAAGUGGAGGGGGCGG [C14A C27A],0.07
16,CCGCCUAACACUGACAAUGCCGGUCCGAAGCCCGGAUAAAAGUGGAGGGGGCGG [C14A C27G],0.03
17,CCGCCUAACACUGACAAUGCCGGUCCUAAGCCCGGAUAAAAGUGGAGGGGGCGG [C14A C27U],0.04
18,CCGCCUAACACUUACAAUGCCGGUCCCAAGCCCGGAUAAAAGUGGAGGGGGCGG [C14A G13U],0.02
19,CCGCCUAACACUAACAAUGCCGGUCCCAAGCCCGGAUAAAAGUGGAGGGGGCGG [C14A G13A],0.03
20,CCGCCUAACACUCACAAUGCCGGUCCCAAGCCCGGAUAAAAGUGGAGGGGGCGG [C14A G13C],0.02
21,CCGCCUAACACUGACAAUGCCGGUCCCAAGCCCGGAUAAAAGUGGAGGGGGCGG [C14A],0.13
22,CCGCCUAACACUUCCAAUGCCGGUCCCAAGCCCGGAGAAAAGUGGAGGGGGCGG [G13U U37G],0.04
23,CCGCCUAACACUUCCAAUGCCGGUCCCAAGCCCGGACAAAAGUGGAGGGGGCGG [G13U U37C],0.03
24,CCGCCUAACACUUCCAAUGCCGGUCCCAAGCCCGGAAAAAAGUGGAGGGGGCGG [G13U U37A],0.02
